High-throughput results: PubChem, several laboratories
Apaf-1 inh = inhibitors of human Apaf-1 apoptosome, primary screen, biochemical, DEVD-Rh110 fluorescence, uHTS; reconstituted apoptosome caspase-3 activity; inhibition, % at 20 µM; 330,000 tested, 0.71% active; active means inhibition of at least 40% at 20 µM;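 further: plate controls were DMSO wells for no effect and DEVD-CHO caspase inhibitor wells for full effect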
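Material: cell-free apoptosome with Apaf-1, procaspase-3 and caspase-9; Buffer or medium: Hepes pH 7.5 with detergent and BSA; Reagent: cytochrome c trigger plus (Z-DEVD)2-Rh110 caspase-3 substrate; Times: compound with Apaf-1, dATP, procaspase-3 30 min, then 50 min reaction, room temperature; Technique: Rh110 fluorescence intensity.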
UBC13 polyUb = UBC13 polyubiquitin chain formation inhibitors, primary screen, biochemical, TR-FRET, uHTS | inhibition, % at 20 µM | Ubiquitin-conjugating enzyme E2 N (Homo sapiens), P61088 | 330,000 tested, 0.47% active; in the data active means inhibition above about 45%, passing the limit was not always enough
Target sequence (P61088 whole entry, looked up): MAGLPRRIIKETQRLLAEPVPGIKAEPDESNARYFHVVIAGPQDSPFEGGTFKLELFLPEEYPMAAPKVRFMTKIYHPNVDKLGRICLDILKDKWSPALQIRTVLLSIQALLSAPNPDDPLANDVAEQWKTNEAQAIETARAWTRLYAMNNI
DNA FID counter = compounds displacing fluorescent DNA intercalator, primary screen, artefact control for HCV NS3 helicase inhibitor project, biochemical, FID fluorescence | DNA fluorescent intercalator displacement | 290,000 tested, 0.17% active | AID 1845, 2009 | inhibition, % at 7.9 µM; in the data active means inhibition above about 37%;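 further: 0% = vehicle and 100% = reference compound; higher means more ethidium bromide displaced from hairpin DNA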
RAD54 branch = inhibitors of human RAD54 branch migration, primary screen, biochemical, fluorescence, single point; DNA repair and recombination protein RAD54-like (Homo sapiens), Q92698; RAD54 Holliday junction branch migration, FAM/BHQ fluorescence; inhibition, % at 10.4 µM; 360,000 tested, 0.14% active;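 active means mean normalized replicate activity at least 40 and at least half of replicates scoring 40 or more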;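 further: 0% = median of neutral control wells and 100% = median of positive control wells; inhibitors cause a drop in the FAM fluorescence signal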
RAD52 anneal inh = RAD52 DNA annealing inhibitors, primary screen, biochemical, FRET, single point, set 2; DNA repair protein RAD52 homolog (Homo sapiens), P43351; recombinant RAD52 DNA annealing, FRET fluorescence; inhibition, % at 18.7 µM; 360,000 tested, 0.46% active;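 active means every replicate showing at least 50% inhibition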
Target sequence (P43351 whole entry, looked up): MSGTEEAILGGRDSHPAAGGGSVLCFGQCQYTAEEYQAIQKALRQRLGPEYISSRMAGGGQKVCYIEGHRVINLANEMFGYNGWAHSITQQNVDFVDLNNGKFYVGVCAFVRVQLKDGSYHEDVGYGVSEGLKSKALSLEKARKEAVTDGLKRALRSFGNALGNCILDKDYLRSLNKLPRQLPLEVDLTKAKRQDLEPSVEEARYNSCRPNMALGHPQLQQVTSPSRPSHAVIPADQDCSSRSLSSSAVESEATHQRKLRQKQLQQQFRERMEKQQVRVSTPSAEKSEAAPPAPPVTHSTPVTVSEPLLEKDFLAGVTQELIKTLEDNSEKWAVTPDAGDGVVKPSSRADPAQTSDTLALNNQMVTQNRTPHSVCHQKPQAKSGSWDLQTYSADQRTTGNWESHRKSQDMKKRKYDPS
Neddyl block = inhibitors of cullin neddylation, primary screen, biochemical, TR-FRET, uHTS, NAE and Ubc12 | AID 651699, 2012 | NEDD8-conjugating enzyme Ubc12 (Homo sapiens) + NEDD8-activating enzyme E1 regulatory … | 360,000 tested, 0.58% active | calls only at 25 µM; in the data active means inhibition above about 36%
Neddyl inh conf = blockade of NEDD8 conjugation to cullin – biochemical, TR-FRET, single concentration, confirmation; shares compounds with Neddyl block; TR-FRET cullin neddylation biochemical assay; calls only at 25 µM; 1,800 tested, 13% active; in the data active means inhibition above about 40%;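 further: neddylation substrate is the cullin 1 ring ligase complex with SKP2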
Numbers without * were called inactive; i = inactive; . = no result given; + = active, no number. The list is not random: actives were taken first. Their share in the collection is about 1.6%.

SMILES | Apaf-1 inh | UBC13 polyUb | DNA FID counter | RAD54 branch | RAD52 anneal inh | Neddyl block | Neddyl inh conf
CCOc1ccc(Nc2ccnc3cc(Cl)ccc23)cc1 | -0.5 | 7.0 | 2.0 | -7.7 | 2.0 | i | .
CCCN(C)C[C@@H]1Oc2cc(-c3cccnc3)ccc2S(=O)(=O)N([C@@H](C)CO)C[C@@H]1C | . | . | . | 6.4 | -5.9 | . | .
COc1ccc(NC(=O)N(C)C[C@@H]2OCCCC[C@H](C)Oc3ccc(NS(=O)(=O)c4c(C)noc4C)cc3C(=O)N([C@H](C)CO)C[C@@H]2C)cc1 | . | . | . | -2.1 | . | . | .
COc1cccc(/C=C/C(=O)OCC(=O)NCCC2=CCCCC2)c1OC | 8.4 | 6.6 | . | 8.8 | -9.7 | + | i
O=C(NC1CCC1)[C@@H]1[C@@H](CO)[C@@H]2Cn3c(ccc(-c4ccccc4F)c3=O)[C@@H]2N1Cc1ccncc1 | . | . | . | 11.3 | 85.2* | . | .
CN(C)CC(=O)N[C@H]1CC[C@H](CCn2cc(CN(C)C)nn2)O[C@H]1CO | . | . | . | -15.2 | 73.3* | . | .
CC(=O)N(C)C[C@@H]1Oc2cc(-c3ccc(F)cc3)ccc2S(=O)(=O)N([C@H](C)CO)C[C@@H]1C | . | . | . | 4.1 | 20.4 | . | .
CCN(Cc1ccccc1)c1ccccc1 | . | . | . | -2.4 | -7.3 | i | .
O=C(N/N=C/c1ccc(F)cc1)c1ccccc1 | -1.9 | -5.8 | -13.5 | . | -12.8 | i | .
CCCC(C(=O)Nc1ccc2c(C)cc(=O)oc2c1)c1ccccc1 (stereo not drawn) | 2.5 | 9.3 | -21.8 | -1.6 | -25.2 | + | i
N#Cc1ccc(-c2ccc(OCC(=O)Nc3cccnc3)cc2)cc1 | 2.1 | 8.6 | -27.2 | -1.1 | -12.8 | + | i
CCCN1[C@@H]2c3cccc(=O)n3C[C@@H]2[C@@H](CO)[C@@H]1C(=O)N[C@H](C)c1ccccc1 | . | . | . | . | -0.5 | . | .
COc1cc(-c2cc(NC(C)=O)c3ncc(-c4ccc(C(C)=O)cc4)n3c2)cc(OC)c1OC | . | . | . | 4.9 | 16.4 | + | i
CCOC(=O)c1c(C)[nH]c(/C(C)=N/O)c1C | -5.2 | 4.5 | -5.7 | -8.1 | -12.4 | i | .
Cc1ccc2nc(C(C)(C)C)c(Cc3cccc(F)c3)n2c1 | . | . | . | -8.0 | -15.4 | + | i
CCCC(=O)N1C[C@@H]2[C@H](c3ccccc31)[C@H](CO)N2C(=O)Nc1ccc(F)cc1 | . | . | . | 2.9 | 5.0 | . | .
CCOC(=O)c1ccc(NC(=O)c2nc[nH]c2C(=O)NCCCNC(=O)c2[nH]cnc2C(=O)Nc2ccc(C(=O)OCC)cc2)cc1 | -1.0 | 14.9 | . | 2.5 | -96.0 | i | .
COc1ccc(C(=O)Nc2ccc(NC(=O)c3cccs3)c(OC)c2)cc1Cl | -7.9 | 2.8 | 8.6 | -4.5 | -14.8 | . | .
Cc1ccc(Oc2nnc(-c3ccc(C)cc3)c3ccccc23)cc1 | 7.7 | 4.0 | -3.0 | 3.5 | -19.8 | i | .
C[C@H]1CN([C@@H](C)CO)C(=O)c2c(c3ccccc3n2C)-c2ccccc2CO[C@H]1CN(C)C(=O)CCN(C)C | . | . | . | 6.5 | 50.6* | . | .
COc1cc(NCc2ccccc2O)c2ncccc2c1 | 18.3 | -4.6 | -7.0 | -6.6 | -11.2 | i | .
CCC(=O)N1CC(=O)N2[C@H](C1)[C@H](c1ccc(-c3ccccc3F)cc1)[C@@H]2CO | . | . | . | . | -14.5 | . | .
CC(C)NC(=O)N[C@@H]1C=C[C@H](CC(=O)N2CCCCC2)O[C@@H]1CO | . | . | . | -10.8 | 7.7 | . | .
C=CCn1cc(-c2cccc(Cl)c2)cc(C#N)c1=O | -4.3 | 6.3 | -4.7 | 6.0 | . | + | i
CC(C)Oc1cc(C(=O)N2CCC(N3CCCCC3)CC2)ccc1Nc1nnc(Cl)c(Nc2ccccc2S(C)(=O)=O)n1 | . | . | . | 22.6 | . | . | .
SMILES | Apaf-1 inh | UBC13 polyUb | DNA FID counter | RAD54 branch | RAD52 anneal inh | Neddyl block | Neddyl inh conf
C/C(=N/NC(=O)CN1CCN(Cc2ccccc2)CC1)c1ccc([N+](=O)[O-])cc1 | -17.0 | -0.8 | 6.5 | 7.1 | -8.2 | i | .
COCCN1C(=O)Cc2c1nc(N)c1c(N)nc(N3CCN(c4ccc(F)cc4)CC3)c(C#N)c21 | 10.3 | 0.1 | -5.7 | . | -7.2 | i | .
Cc1cccn2c(=O)c3cc(C(=O)N4CCN(Cc5ccccc5)CC4)sc3nc12 | 2.7 | 23.9 | . | 6.6 | -30.3 | + | +
COc1cccc(N(C(=O)c2snc(C(N)=O)c2N)C(C(=O)NCC2CCCO2)c2cccs2)c1 (stereo not drawn) | 10.3 | 26.6 | -32.3 | -2.5 | -4.5 | i | .
COc1cccc(NC(=O)N2CC(=O)N3[C@@H](CO)[C@H](c4ccc(C#CC5CCCC5)cc4)[C@@H]3C2)c1 | . | . | . | . | -12.9 | . | .
COc1ccc(CCNC(=O)COC(=O)/C=C/c2ccc(OC)cc2OC)cc1 | 15.6 | -8.1 | . | 9.8 | -11.0 | i | .
C#CCOCCOCCOCCNc1nc(N2CCN(C(=O)CCCCCCCCCCNC(=O)[C@@H](CCSC)n3cc(CCO)nn3)CC2)nc(N2CCN(C(=O)CCCCCCCCCCNC(=O)[C@H]([C@@H](C)CC)n3cc(CCCCCN)nn3)CC2)n1 | 50.9* | 116.3* | . | . | . | . | .
CCNC(=O)Nc1ccc2c(c1)C(=O)N(C)[C@@H]1CC[C@H](CC(=O)NCc3cccc(F)c3)O[C@@H]1CO2 | . | . | . | 6.5 | . | . | .
COc1ccc2oc(C(=O)OC(C)C(=O)NC3(C#N)CCCCC3)c(C)c2c1 (stereo not drawn) | 9.9 | 10.9 | . | 5.4 | -12.6 | . | .
Cc1nc2c(C)cccn2c1C(=O)N/N=C/c1ccccc1[N+](=O)[O-] | 2.0 | -7.5 | -5.7 | . | -3.3 | i | .
O=C1OC(Nc2ncccn2)c2ccccc21 (stereo not drawn) | 0.5 | -13.2 | -0.5 | 0.3 | . | i | .
COc1cccc(OC)c1-c1nnc(-c2cn(C)c3ccccc23)o1 | 8.5 | 7.4 | -5.8 | -0.5 | . | + | i
COc1ccc2c(c1)c(C(=O)OCCN(C)C)c(C)n2C | -12.1 | -3.0 | 10.8 | 59.2* | . | i | .
CCCCC(=Nc1ccc(N)cc1)C1=C(O)C(C(=O)OC)C(C)(C)CC1=O (stereo not drawn) | 61.6* | -28.6 | -4.7 | -2.5 | . | i | .
COc1ccc2oc(C(=O)OCC(=O)NCc3ccc(OC)c(OC)c3)c(C)c2c1 | 4.7 | 9.2 | . | 1.6 | -5.1 | + | i
COc1ccc(-c2csc(N3CCN(c4cc5c(cc4Cl)nc(-c4ccncc4)n5CCOCCO)CC3)n2)cc1 | 7.3 | -14.8 | -14.6 | -3.1 | -45.4 | + | i
CN=Cc1c(NC)nc2c(C)cccn2c1=O | 3.9 | 12.6 | -0.3 | 23.3 | . | + | +
CO[C@@H]1CN(C)C(=O)c2ccc(NS(=O)(=O)CC(F)(F)F)cc2OC[C@H](C)N(C)C[C@@H]1C | . | . | . | -3.9 | 0.4 | . | .
CC(C)C(NC(=O)c1ccc(C(C)(C)C)cc1)C(=O)NCCc1ccccn1 (stereo not drawn) | -1.6 | -21.3 | -29.3 | -6.4 | -12.2 | i | .
